Test results published in ChEMBL document CHEMBL4261627, “Design, synthesis and anti-melanogenic effect of cinnamamide derivatives” (Bioorg Med Chem, 2018).

Key:
[1] = Antioxidant activity assessed as DPPH-radical scavenging activity at 1 mM incubated for 30 mins under dark condition; type: functional
How it was run: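 DPPH (0.2 mM in methanol, 180 µL) was mixed with 20 µL of compound from a 10 mM DMSO stock, giving 1 mM final. The mix was kept in the dark for 30 min and read at 517 nm, with L-ascorbic acid as reference. % scavenging = (Ac−As)/Ac × 100 against untreated control. Triplicate, mean ± SD.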

B16-F10 [2] = experiment: Antimelanogenic activity in mouse B16F10 cells assessed as inhibition of alpha-MSH-stimulated melanin synthesis at 25 uM measured after 24 hrs; type: functional; conditions: B16-F10, 24 h
How it was run: (§1)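 B16F10 cells were seeded at 5x10^4 cells/well and grown 24 h at 37 °C in 5% CO2. […] After PBS washes, melanin was dissolved in 1 N NaOH and read as absorbance at 405 nm. Triplicate, mean ± SEM.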

[3] = target: T1, Tyrosinase (Mus musculus) (UniProt P11344); experiment: Inhibition of tyrosinase in alpha-MSH stimulated mouse B16F10 cells at 10 uM using L-dopa as substrate pretreated for 24 hrs followed by substrate addition and measured after 30 mins
T1 sequence (whole entry): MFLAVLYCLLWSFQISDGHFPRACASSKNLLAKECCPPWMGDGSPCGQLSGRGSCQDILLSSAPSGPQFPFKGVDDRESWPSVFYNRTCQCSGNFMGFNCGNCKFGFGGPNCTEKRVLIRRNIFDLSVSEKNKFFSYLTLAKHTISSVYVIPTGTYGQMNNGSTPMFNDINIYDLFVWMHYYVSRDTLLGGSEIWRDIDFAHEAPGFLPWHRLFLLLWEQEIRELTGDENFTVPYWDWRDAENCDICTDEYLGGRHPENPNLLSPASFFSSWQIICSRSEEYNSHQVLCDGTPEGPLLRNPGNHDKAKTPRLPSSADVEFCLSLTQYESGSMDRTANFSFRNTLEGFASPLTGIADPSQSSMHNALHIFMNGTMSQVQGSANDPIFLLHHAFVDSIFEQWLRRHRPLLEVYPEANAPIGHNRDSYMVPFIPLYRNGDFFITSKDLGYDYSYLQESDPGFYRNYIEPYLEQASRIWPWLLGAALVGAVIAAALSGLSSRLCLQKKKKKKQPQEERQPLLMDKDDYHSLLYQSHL
How it was run: (§2)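 Cells were lysed in pH 6.8 phosphate buffer with 0.1 mM PMSF and 1% Triton X-100, frozen at −80 °C, and spun. Supernatant (80 µL) was incubated with 20 µL of 10 mM L-dopa at 37 °C for 30 min and read at 500 nm. Triplicate.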

B16-F10 [4] = experiment: Antimelanogenic activity in mouse B16F10 cells assessed as inhibition of alpha-MSH-stimulated melanin synthesis at 10 uM measured after 24 hrs; type: functional, cell-based; how it was run: as §1
B16-F10 [5] = experiment: Cytotoxicity against mouse B16F10 cells up to 25 uM after 24 hrs by WST8 assay; type: cell-based; conditions: b16-f10, 24 h
How it was run: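 B16F10 cells (from DMEM/10% FBS culture) were seeded at 1x10^4 cells/well and held 24 h at 37 °C, 5% CO2. Compound (0, 5, 10, 25 µM) was added for a further 24 h. WST-8 reagent was then applied for 30 min to 2 h at 37 °C and OD read at 450 nm. Viability expressed as % of control; triplicate.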

[6] = target: T1, Tyrosinase (Mus musculus); experiment: Inhibition of tyrosinase in alpha-MSH stimulated mouse B16F10 cells using L-dopa as substrate pretreated for 24 hrs followed by substrate addition and measured after 30 mins; how it was run: as §2
[7] = target: T1, Tyrosinase (Mus musculus); conditions: 400 uM

Structure (SMILES) | inhibition [1] [%] | inhibition at 25 µM (B16-F10 [2]) [%] | further results
O=C(/C=C/c1ccc(O)cc1)N1CCCCC1 | 0.91 | – | –
COc1ccc(/C=C/C(=O)N2CCCCC2)cc1O | 37.6 | – | –
COc1cc(/C=C/C(=O)N2CCCCC2)ccc1O | 80.7 | 72.7 | inhibition [3]: 44%; inhibition (B16-F10 [4]): Dose-dependent effect; Activity (B16-F10 [5]): Non-Toxic; inhibition [6]: Dose-dependent effect
O=C(/C=C/c1ccc(O)cc1)N1CCCC1 | 3.51 | – | –
O=C(/C=C/c1ccc(O)c(O)c1)N1CCCC1 | 83.2 | – | –
OC[C@H]1O[C@@H](Oc2ccc(O)cc2)[C@H](O)[C@@H](O)[C@@H]1O | – | – | inhibition [7]: 51.7%
O=c1cc(CO)occ1O [KOJIC ACID] | – | 37.6 | –
COc1cc(/C=C/C(=O)N2CCCC2)ccc1O | 82.1 | – | –
O=C(/C=C/c1ccc(O)cc1O)N1CCCC1 | 22.3 | 78.3 | inhibition [3]: 38.3%; inhibition (B16-F10 [4]): Dose-dependent effect; Activity (B16-F10 [5]): Non-Toxic; inhibition [6]: Dose-dependent effect
O=C(/C=C/c1ccc(O)c(O)c1)N1CCCCC1 | 82.8 | – | –
O=C(/C=C/c1ccc(O)cc1O)N1CCCCC1 | 30.7 | 61.8 | inhibition [3]: 23.3%; inhibition (B16-F10 [4]): Dose-dependent effect; Activity (B16-F10 [5]): Non-Toxic
O=C1O[C@H]([C@@H](O)CO)C(O)=C1O | 84.6 | – | –
COc1ccc(/C=C/C(=O)N2CCCC2)cc1O | 34.2 | – | –
